An excerpt weighted towards active compounds, which were near 1.8% of everything screened.
TAG inh: inhibitors of triacylglycerol accumulation. H9c2 cells, Nile Red lipid (TAG) fluorescence; cells loaded with 200 µM oleic acid. inhibition, % at 12.5 µM. 0.66% of 230,000 active. AID 651582;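 active = pattern-corrected inhibition of lipid staining of at least 50% with the nuclear-stain viability signal not falling by more than 50%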;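 note: 0% = DMSO wells and 100% = triacsin C control wells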
hiPSC survival: hiPSC single-cell survival enhancement; AID 602274; survival enhancement, % at 20 µM; 0.044% of 360,000 active; ATPlite luminescence; 100% = ROCK inhibitor wells, 0% = DMSO; in the data active = survival enhancement above about 18%;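 note: cells exposed to compounds for 16 hours before the ATP read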
697 NFkB inh: lowers PMA/ionomycin-induced NF-kB signal in 697 B cells. AID 435022. inhibition, % at 4 µM. 0.33% of 330,000 active. 697 B-cell NF-kB luciferase reporter, 16 h; in the data active = inhibition above about 35%
Jurkat NFkB inh: lowers PMA/ionomycin-induced NF-kB signal in Jurkat cells; PMA/ionomycin-induced NF-kB luciferase reporter, luminescence; inhibition, % at 4 µM; 0.53% of 330,000 active; in the data active = inhibition above about 50%
Hep lipid drop: modulators of hepatic lipid droplet formation. AID 1656. 0.4% of 240,000 active. AML12 mouse hepatocytes, oleate lipid droplets, BODIPY imaging. inhibition, % at 6.5 µM;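 active = lipid droplet intensity inhibited by at least 50%, with more than 500 cells counted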
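Material – mouse AML12 hepatocyte cell line, fixed after treatment · Compound dosing – one dose, 6.5 µM compound · Times – compound with oleate, overnight · Measured by – Image-based BODIPY and DAPI two-channel analysis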
Gli-Sufu block: blocks Gli-Sufu signaling in a luciferase reporter; AID 588413; inhibition, % at 5 µM; 0.74% of 340,000 active; Sufu-KO-LIGHT fibroblasts, Gli luciferase reporter luminescence;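 active = inhibition above about 55%, limit read from the data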;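 note: 0% = DMSO-treated cells and 100% = wells with medium but no cells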
Jurkat NFkB conf: inhibitors of the PMA/ionomycin-induced NF-kB reporter in Jurkat cells, retest; shares compounds with Jurkat NFkB inh; Jurkat NF-kB luciferase, 16 h; inhibition, % at 4 µM; 27% of 2,700 active; AID 435020;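 active = inhibition reaching about 45% at 4 µM in either replicate, limit read from the data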;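 note: plate controls were PMA/ionomycin stimulated DMSO wells for no effect and unstimulated DMSO wells for full effect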
697 NFkB conf: lowers PMA/ionomycin-induced NF-kB signal in 697 B cells. shares compounds with 697 NFkB inh. 697 B-cell NF-kB luciferase, 16 h. inhibition, % at 4 µM. 35% of 2,000 active. AID 449746; in the data active = inhibition mostly above about 28%, no sharp cut-off; inactive = mostly below about 22%
Starred values were filed as active, the others as inactive; i = inactive; ? = inconclusive; / = no result shown.

SMILES	TAG inh	hiPSC survival	697 NFkB inh	Jurkat NFkB inh	Hep lipid drop	Gli-Sufu block	Jurkat NFkB conf	697 NFkB conf
COC(=O)CSc1nc2cc(OC)ccc2cc1C#N	10	-2	-137	-166	/	4	-94	/
CS(=O)(=O)c1ccc(C(=O)N2CCN(S(=O)(=O)c3ccc(C4CCCCC4)cc3)CC2)cc1	-21	-5	/	/	/	28	/	/
COc1ccccc1/C=C/CN1CCNC(=O)C1CC(=O)NCCc1cnccn1 (stereo unspecified)	/	0	3	-1	23	0	/	/
Cc1ccc(C(=O)/C=C/Nc2ccc3c(c2)OCO3)cc1	3	-4	-376	-205	/	4	-23	-76
CC(=O)NC1=NN(C(C)=O)C(c2ccccn2)S1 (stereo unspecified)	8	0	17	0	7	-2	/	/
Cc1sc2nc(CN(C(=O)c3cccs3)C3CCCC3)[nH]c(=O)c2c1C	-4	-3	-42	-3	/	3	/	/
CCOc1ccc(-c2ccc(SCC)nn2)cc1	6	-1	-237	-224	0	-118	-88	/
O=C(c1cc2ccccc2cc1O)N1CCN(c2cccc(Cl)c2)CC1	35	0	1	2	/	-6	/	/
C/C(=N\NC(=O)c1ccc(F)cc1)c1ccccn1	/	-1	-371	100*	-280	12	-21	0
CCOC(=O)c1cnn(-c2ccccc2)c1N	/	0	-19	-14	20	-9	/	/
C=C(C(=O)c1ccccc1)C(C(=C)C(=O)c1ccccc1)c1ccc(OC)cc1	86	-1	i	56*	-3	14	-3	-164
CC(NC(=O)Nc1ccc([N+](=O)[O-])cc1)C(c1cccs1)N1CCCC1 (stereo unspecified)	/	-4	-10	-6	-90	15	/	/
CC1CCc2c(sc(NC(=O)CSc3ncn[nH]3)c2C#N)C1 (stereo unspecified)	5	0	58*	61*	5	33	61*	52*
Cc1nc(Nc2ccccc2)sc1-c1ccccc1	/	-4	-303	-164	-7	-126	-82	-151
COc1cc(NS(C)(=O)=O)ccc1Nc1c2ccccc2nc2ccccc12	19	-4	-366	72*	/	74*	82*	-170
CCc1ccc(N(C(=O)CCC(=O)Nc2cc(C)on2)C(C(=O)NC(C)(C)C)c2ccc(OC)cc2)cc1 (stereo unspecified)	/	-1	4	-7	40	-2	/	/
Cc1ccc(C)c(CN2C(=O)c3ccccc3S(=O)c3ccc(C(=O)N4CCN(c5ccccn5)CC4)cc32)c1 (stereo unspecified)	-30	0	i	-37	-28	16	/	i
COc1ccc(Cl)cc1C(=O)Nc1nc2ccccc2[nH]1	/	0	-385	-77	-19	-80	/	-439
COc1cccc(-c2nc(-c3cccs3)no2)c1	-3	0	-289	-163	-3	-64	-131	-311
CCOc1ncccc1C(=O)N1CCN(c2cccc(C)c2C)CC1	/	-1	/	/	?	48	/	/
Cc1csc(SCC(=O)c2cc(C)n(Cc3cccs3)c2C)n1	-16	-4	-346	-51	/	13	/	-161
COc1ccc(-c2cc(-c3ccccc3O)[nH]n2)cc1	-36	0	-361	-160	/	5	-145	-442
COc1ccc(-c2noc(CCC(=O)NCCc3cccc(C)c3)n2)cc1	/	3	25	0	2	-1	/	/
O=C(CN1C(=O)c2ccccc2C1=O)N1CCN(C2c3ccccc3-c3ccccc32)CC1	/	1	8	5	-8	9	/	/
Cc1cccc(CNc2ncnc3ccc(-c4ccoc4)cc23)c1	7	4	-53	0	/	-7	/	/
SMILES	TAG inh	hiPSC survival	697 NFkB inh	Jurkat NFkB inh	Hep lipid drop	Gli-Sufu block	Jurkat NFkB conf	697 NFkB conf
CCN(CC(=O)Nc1ccc(NC(C)=O)cc1)C(=O)/C=C/c1ccc(S(=O)(=O)N2CCCCCC2)cc1	-3	0	1	14	12	-4	/	/
Brc1ccc(-c2nc3ccccc3s2)s1	/	0	-170	-164	/	-118	-102	/
C/C(N)=C(/C#N)C(=O)CSc1nnc(-c2ccc3c(c2)OCO3)o1	/	2	-392	-158	-14	-90	-97	-291
Nc1c(-c2ccc(Cl)cc2)cnc2c(-c3ccccc3)cnn12	/	-1	-267	-172	3	-112	-156	-262
CC(C)CC1NC(=O)c2ccc(Cl)cc2-n2c1nc1ccc(Cl)cc1c2=O (stereo unspecified)	/	/	3	2	/	/	/	/
CCOc1ccc(N/C=C/C(=O)c2ccccc2)c([N+](=O)[O-])c1	/	-3	-328	-111	-1	-67	/	-326
Cc1ccc2oc(-c3ccc(NC(=O)CC(C)C)cc3)nc2c1	/	-2	-255	-130	/	-109	/	-227
CN(C)c1ccc(/C=N/N=C/c2ccccc2O)cc1	-5	0	-256	-161	0	-46	-30	-50
CC(C)(C)c1ccc(NC(=O)c2ccsc2)cc1	1	-1	-324	-180	-43	-75	-166	-368
CCOC(=O)c1sc(NC(=O)c2sccc2C)cc1C	51*	-2	-253	-192	/	-170	-171	-217
Nc1nc2c(-c3ccc(Br)cc3)nnn2c2ccccc12	/	-1	-258	-152	2	-86	-126	-249
O=C(NCCc1ccccc1)c1ccc2c(c1)OCCCO2	/	-1	63*	87*	-5	70*	89*	66*
Nc1nc(F)nc2c1ncn2[C@@H]1O[C@H](CO)[C@@H](O)[C@H]1O	118	-1	75*	93*	/	71*	89*	92*
Cn1cc(CCNC(=O)C2CCC(=O)N(CCc3ccc(Cl)cc3)C2)cn1 (stereo unspecified)	11	0	6	6	3	-4	/	/
CCCCCCCCCn1ccc(=N)cc1	21	-1	45*	92*	-5	89*	77*	58*
O=C(Nc1cccc(C(=O)O)c1)Nc1ccc2c(c1)OCO2	-2	0	71*	88*	-3	-62	69*	69*
Cc1oc2cc3oc(=O)c(CCC(=O)N4CCC(C(=O)O)(c5ccccc5)CC4)c(C)c3cc2c1C	/	1	/	/	/	/	/	/
Cc1ccc(NC(=O)c2ccc3c(c2)OCCO3)cc1C	/	-1	-264	-84	14	-151	/	-368
CCCCCOC(=O)c1[nH]c2c(c1C)C(=O)CC(c1ccco1)C2 (stereo unspecified)	41	-3	-322	67*	?	69*	49*	7
O=C(Cc1coc2ccc3ccccc3c12)Nc1nnc(C2CC2)s1	10	4	i	-36	/	-2	/	-414
COc1ccc(/C=C2\N=C(SC)N(c3ccccc3OC)C2=O)cc1	-8	0	i	18	-10	-14	/	i
CN1/C(=C/C=C(/C#N)C(N)=O)C(C)(C)c2ccccc21	29	-2	-86	61*	/	7	10	/
Cc1ccc(C(=O)/C=C/c2cc(C#N)n(C)c2C)cc1	/	1	-3	-6	5	-7	/	/
COc1ccc(NC(=O)c2ccc3ccccc3c2)cc1	/	0	-61	-179	2	-93	-149	/

Assay outcomes as filed in PubChem.
